Our source for the inhibition, mortality and Activity values is ChEMBL document CHEMBL3046066, “Synthesis of new fluorinated Tebufenpyrad analogs with acaricidal activity through regioselective pyrazole formation” (2008).

Experiment [1] deals with Tetranychus urticae. Nature of the experiment: Acaricidal activity against Tetranychus urticae (two-spotted spider mite) assessed as fertility inhibition at 5 g/L measured after 4 days. The experiment is classed as functional. Particulars: 96 h. The essentials: (§1)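 Each compound was applied as a solution, with active-principle concentration in the assay of 5 g/L (preliminary screen) or 0.16 g/L. Adulticide effect (% adult mortality) and fertility inhibition (%) were scored 24 h, 4 days and 6 days after application.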

Experiment [2] has as its system Tetranychus urticae. As to the kind of experiment: Acaricidal activity against Tetranychus urticae (two-spotted spider mite) assessed as mortality at 0.16 g/L measured after 4 days. The experiment is classed as functional. Particulars: 96 h. The essentials:
as §1

Experiment [3] deals with Tetranychus urticae. Nature of the experiment: Acaricidal activity against Tetranychus urticae (two-spotted spider mite) assessed as fertility inhibition at 5 g/L measured after 6 days. The experiment is classed as functional. Particulars: 144 h. The essentials: as §1
The subject of experiment [4] is Tetranychus urticae. Nature of the experiment: Acaricidal activity against Tetranychus urticae (two-spotted spider mite) assessed as fertility inhibition at 0.16 g/L measured after 4 days. The experiment is classed as functional. Particulars: 96 h. In outline:
as §1

Experiment [5] concerns Tetranychus urticae. As to the kind of experiment: Acaricidal activity against Tetranychus urticae (two-spotted spider mite) assessed as mortality at 0.16 g/L measured after 24 hr. The experiment is classed as functional. In outline:
as §1

The test system of experiment [6] is Tetranychus urticae. Nature of the experiment: Acaricidal activity against Tetranychus urticae (two-spotted spider mite) assessed as mortality at 5 g/L measured after 6 days. The experiment is classed as functional. Particulars: 144 h. In outline:
as §1

Experiment [7] has as its system Tetranychus urticae. As to the kind of experiment: Acaricidal activity against Tetranychus urticae (two-spotted spider mite) assessed as mortality at 5 g/L measured after 4 days. The experiment is classed as functional. Particulars: 96 h. The essentials: as §1
Experiment [8] deals with Tetranychus urticae. Nature of the experiment: Acaricidal activity against Tetranychus urticae (two-spotted spider mite) assessed as fertility inhibition at 0.16 g/L measured after 6 days. The experiment is classed as functional. Particulars: 144 h. The essentials:
as §1

Experiment [9] concerns Tetranychus urticae. Nature of the experiment: Acaricidal activity against Tetranychus urticae (two-spotted spider mite) assessed as mortality at 0.16 g/L measured after 6 days. The experiment is classed as functional. Particulars: 144 h. The essentials:
as §1

Experiment [10] deals with Tetranychus urticae. As to the kind of experiment: Acaricidal activity against Tetranychus urticae (two-spotted spider mite) assessed as mortality at 5 g/L measured after 24 hr. The experiment is classed as functional. In outline:
as §1

Experiment [11] relates to Tetranychus urticae. Nature of the experiment: Acaricidal activity against Tetranychus urticae (two-spotted spider mite) assessed as fertility inhibition at 0.16 g/L measured after 24 hr. The experiment is classed as functional. In outline: as §1
The test system of experiment [12] is Tetranychus urticae. As to the kind of experiment: Acaricidal activity against Tetranychus urticae (two-spotted spider mite) assessed as fertility inhibition at 5 g/L measured after 24 hr. The experiment is classed as functional. In outline:
as §1

The subject of experiment [13] is Tetranychus urticae. Nature of the experiment: Acaricidal activity against Tetranychus urticae (two-spotted spider mite) assessed as mortality at 1.5 g/L measured first 4 days. The experiment is classed as functional, organism-based. In outline: (§2)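 Solutions at 1.50, 0.67 and 0.16 g/L were applied for a lower-concentration follow-up to the 5 g/L screen. Adult mortality (%) was scored over time after application, including within the first 24 h.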

Experiment [14] deals with Tetranychus urticae. As to the kind of experiment: Acaricidal activity against Tetranychus urticae (two-spotted spider mite) assessed as mortality at 1.5 g/L measured within 24 hr. The experiment is classed as functional. The essentials: as §2
In experiment [15] the test system is Tetranychus urticae. As to the kind of experiment: Acaricidal activity against Tetranychus urticae (two-spotted spider mite) assessed as mortality at 0.67 g/L measured within 24 hr. The experiment is classed as functional. In outline:
as §2

Molecules are shown by their SMILES. Calls of active or inactive are those of the source. The calls are words filed in the database; no cut-off is given here.

`CCc1nn(C)c(C(=O)NCc2ccc(C(C)(C)C)cc2)c1Cl` [TEBUFENPYRAD]: the inhibition at 5000 µg/mL in the experiment with Tetranychus urticae [1], in the experiment on Tetranychus urticae [3] and with Tetranychus urticae [12] was 100% each time. Also, the mortality at 160 µg/mL worked out at 100% in the experiment on Tetranychus urticae [2], 92% in the experiment with Tetranychus urticae [5] and 100% in the experiment on Tetranychus urticae [9]. In addition, the results for the inhibition at 160 µg/mL in the experiment on Tetranychus urticae [4], in the experiment on Tetranychus urticae [8] and in the experiment with Tetranychus urticae [11] were 100%, 100% and 84%, respectively. In addition, the mortality at 5000 µg/mL in the experiment on Tetranychus urticae [6], in the experiment on Tetranychus urticae [7] and in the experiment with Tetranychus urticae [10] was 100% throughout.

In the case of `CC(F)c1nn(C)c(C(=O)NCc2ccc(C(C)(C)C)cc2)c1Cl` (stereo not given), the inhibition at 5000 µg/mL in the experiment on Tetranychus urticae [1], in the experiment with Tetranychus urticae [3] and in the experiment on Tetranychus urticae [12] was 100% in each case. Further, the values for the mortality at 160 µg/mL with Tetranychus urticae [2], in the experiment on Tetranychus urticae [5] and in the experiment with Tetranychus urticae [9] were 44%, 48% and 66%, respectively. The values for the inhibition at 160 µg/mL in the experiment with Tetranychus urticae [4], with Tetranychus urticae [8] and in the experiment on Tetranychus urticae [11] were 95%, 96% and 95%, respectively. Moreover, the mortality at 5000 µg/mL is 100% in the experiment on Tetranychus urticae [6], 75% in the experiment on Tetranychus urticae [7] and 70% in the experiment on Tetranychus urticae [10]. The outcome in the experiment on Tetranychus urticae [13] was Active.

As for `Cn1nc(CC(F)F)c(Cl)c1C(=O)NCc1ccc(C(C)(C)C)cc1`, the inhibition at 5000 µg/mL in the experiment on Tetranychus urticae [1], in the experiment with Tetranychus urticae [3] and in the experiment on Tetranychus urticae [12] was 100% each time. Moreover, the mortality at 160 µg/mL with Tetranychus urticae [2] is 71%; in the experiment with Tetranychus urticae [5] it was 80%; in the experiment on Tetranychus urticae [9] it was 75%. The inhibition at 160 µg/mL in the experiment on Tetranychus urticae [4], in the experiment with Tetranychus urticae [8] and in the experiment with Tetranychus urticae [11] was 100% in each case. For the same compound, the mortality at 5000 µg/mL with Tetranychus urticae [6], with Tetranychus urticae [7] and with Tetranychus urticae [10] was 100% in each case. Besides, the mortality at 1500 µg/mL in the experiment with Tetranychus urticae [14] was 100%. Further, the outcome in the experiment with Tetranychus urticae [13] was Active.

On to `CC(F)c1cc(C(=O)NCc2ccc(C(C)(C)C)cc2)n(C)n1` (stereo not given), for which the results for the inhibition at 5000 µg/mL with Tetranychus urticae [1], in the experiment with Tetranychus urticae [3] and in the experiment with Tetranychus urticae [12] were 96%, 100% and 100%, respectively. Further, the mortality at 160 µg/mL was 10% in the experiment on Tetranychus urticae [2], 16% with Tetranychus urticae [5] and 10% in the experiment with Tetranychus urticae [9]. The figures for the inhibition at 160 µg/mL with Tetranychus urticae [4], in the experiment with Tetranychus urticae [8] and in the experiment on Tetranychus urticae [11] were 91%, 94% and 68%, respectively. Moreover, the mortality at 5000 µg/mL in the experiment on Tetranychus urticae [6] was found to be 80%; in the experiment with Tetranychus urticae [7], 70%; in the experiment on Tetranychus urticae [10] it was 70%.

Consider `Cn1nc(C(F)C(F)(F)F)c(Cl)c1C(=O)NCc1ccc(C(C)(C)C)cc1` (stereo not given), for which the inhibition at 5000 µg/mL in the experiment on Tetranychus urticae [1] was 60%; in the experiment on Tetranychus urticae [3], 65%; in the experiment on Tetranychus urticae [12] it was 53%. The mortality at 5000 µg/mL in the experiment with Tetranychus urticae [6] came to 60%; with Tetranychus urticae [7], 10%; with Tetranychus urticae [10] it was 10%.

In the case of `Cn1nc(CCF)c(Cl)c1C(=O)NCc1ccc(C(C)(C)C)cc1`, the inhibition at 5000 µg/mL in the experiment with Tetranychus urticae [1], in the experiment on Tetranychus urticae [3] and with Tetranychus urticae [12] was 100% throughout. For the same compound, the values for the mortality at 160 µg/mL in the experiment with Tetranychus urticae [2], in the experiment with Tetranychus urticae [5] and with Tetranychus urticae [9] were 100%, 96% and 100%, respectively. In addition, the inhibition at 160 µg/mL in the experiment with Tetranychus urticae [4], in the experiment on Tetranychus urticae [8] and with Tetranychus urticae [11] was 100% each time. Also, the mortality at 5000 µg/mL in the experiment with Tetranychus urticae [6], in the experiment on Tetranychus urticae [7] and in the experiment on Tetranychus urticae [10] was 100% throughout. Also, the mortality at 1500 µg/mL with Tetranychus urticae [14] was 100%. Further, the mortality at 670 µg/mL in the experiment with Tetranychus urticae [15] was 96%. Also, the outcome with Tetranychus urticae [13] was Active.

For `Cn1nc(CC(F)F)cc1C(=O)NCc1ccc(C(C)(C)C)cc1`, the inhibition at 5000 µg/mL in the experiment with Tetranychus urticae [1], with Tetranychus urticae [3] and in the experiment on Tetranychus urticae [12] was 100% throughout. The mortality at 160 µg/mL came to 14% in the experiment with Tetranychus urticae [2], 59% with Tetranychus urticae [5] and 10% in the experiment on Tetranychus urticae [9]. In addition, the inhibition at 160 µg/mL is 100% in the experiment on Tetranychus urticae [4], 98% in the experiment on Tetranychus urticae [8] and 96% in the experiment on Tetranychus urticae [11]. Further, the mortality at 5000 µg/mL in the experiment with Tetranychus urticae [6], with Tetranychus urticae [7] and with Tetranychus urticae [10] was 100% in each case.

For the compound `Cn1nc(CC(F)(F)F)c(Cl)c1C(=O)NCc1ccc(C(C)(C)C)cc1`, the inhibition at 5000 µg/mL in the experiment with Tetranychus urticae [1] was determined as 98%; with Tetranychus urticae [3], 98%; in the experiment with Tetranychus urticae [12], 97%. Besides, the mortality at 5000 µg/mL with Tetranychus urticae [6] came out at 70%; in the experiment with Tetranychus urticae [7] it was 30%; with Tetranychus urticae [10], 25%.
